We go through six compounds from article PMC2223364 (The Journal of General Physiology, 1999).

Assay [1] deals with rat muscle maxi-KCa channel, internal pore (Rattus norvegicus, UniProt Q62976). Nature of the assay: Single-channel block by ball peptide homologue. To be noted: for Kd: BP alone, +30 mV, 50 mM KCl, pH 7.4. The assay is classed as biochemical. A digest of the protocol: (§1)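 Single rat skeletal muscle maxi-KCa channels were taken from plasma membrane vesicles and fused into planar bilayers of 80% POPE/20% POPC. Recordings used symmetrical 50 mM KCl and 10 mM MOPS-KOH, pH 7.4. Internal CaCl2 was 200 μM, raised to 500 μM in some experiments to keep open probability >0.9. Holding was +30 mV at 20–23°C, with Ag/AgCl electrodes and agar-KCl bridges.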

Assay [2] deals with maxi-KCa channel (external TEA site). Nature of the assay: Fast block by external TEA in absence and presence of internal DTX-I. The assay is classed as biochemical, rat. Conditions: 460 nM DTX-I; P = 0.1. In a few lines: as §1
The next assay concerns maxi-KCa channels. Conditions: cited from earlier work.
The target in assay [3] is rat muscle maxi-KCa channel, intracellular sites (Rattus norvegicus, UniProt Q62976). Nature of the assay: Ligand interaction of BP and DTX-I on single maxi-KCa channels, planar bilayer. The class given is biochemical. A digest of the protocol:
as §1

Assay [4] has as its system cyclic nucleotide–gated channels. Conditions: ref Kramer et al., 1994; cited from earlier work.
Assay [5] relates to serine proteinases (chymotrypsin/trypsin family). Conditions: BPTI and related Kunitz molecules; ref Dufton, 1985; Capasso et al., 1997; cited from earlier work.
Assay [6] concerns rat muscle maxi-KCa channel (large conductance Ca^2+-activated K^+ channel), intracellular site. Nature of the assay: Ligand interaction of BPTI and DTX-I on single maxi-KCa channels, planar bilayer. The class given is biochemical. A digest of the protocol:
as §1

Assay [7] shares this test system. Put plainly: Single-channel substate kinetics of one Kunitz inhibitor. The class given is biochemical. A digest of the protocol:
as §1

The test system of assay [8] is maxi-KCa channel (external ChTX site). Nature of the assay: Slow block by external charybdotoxin in absence and presence of internal DTX-I. The assay is classed as biochemical, rat.
Where [9] appears, read: read-out: Kd (studied alone), abstract, one-site binding kinetics, unoccupied channel.

Several values for one entry are separate records, joined by “and”; a condition that tells them apart may be missing. Identical values can stand only once. Like-named read-outs stand apart in the source and are kept apart here. Ends that are not written are not given here.

Sequence of rat muscle maxi-KCa channel, intracellular sites (Q62976 whole entry): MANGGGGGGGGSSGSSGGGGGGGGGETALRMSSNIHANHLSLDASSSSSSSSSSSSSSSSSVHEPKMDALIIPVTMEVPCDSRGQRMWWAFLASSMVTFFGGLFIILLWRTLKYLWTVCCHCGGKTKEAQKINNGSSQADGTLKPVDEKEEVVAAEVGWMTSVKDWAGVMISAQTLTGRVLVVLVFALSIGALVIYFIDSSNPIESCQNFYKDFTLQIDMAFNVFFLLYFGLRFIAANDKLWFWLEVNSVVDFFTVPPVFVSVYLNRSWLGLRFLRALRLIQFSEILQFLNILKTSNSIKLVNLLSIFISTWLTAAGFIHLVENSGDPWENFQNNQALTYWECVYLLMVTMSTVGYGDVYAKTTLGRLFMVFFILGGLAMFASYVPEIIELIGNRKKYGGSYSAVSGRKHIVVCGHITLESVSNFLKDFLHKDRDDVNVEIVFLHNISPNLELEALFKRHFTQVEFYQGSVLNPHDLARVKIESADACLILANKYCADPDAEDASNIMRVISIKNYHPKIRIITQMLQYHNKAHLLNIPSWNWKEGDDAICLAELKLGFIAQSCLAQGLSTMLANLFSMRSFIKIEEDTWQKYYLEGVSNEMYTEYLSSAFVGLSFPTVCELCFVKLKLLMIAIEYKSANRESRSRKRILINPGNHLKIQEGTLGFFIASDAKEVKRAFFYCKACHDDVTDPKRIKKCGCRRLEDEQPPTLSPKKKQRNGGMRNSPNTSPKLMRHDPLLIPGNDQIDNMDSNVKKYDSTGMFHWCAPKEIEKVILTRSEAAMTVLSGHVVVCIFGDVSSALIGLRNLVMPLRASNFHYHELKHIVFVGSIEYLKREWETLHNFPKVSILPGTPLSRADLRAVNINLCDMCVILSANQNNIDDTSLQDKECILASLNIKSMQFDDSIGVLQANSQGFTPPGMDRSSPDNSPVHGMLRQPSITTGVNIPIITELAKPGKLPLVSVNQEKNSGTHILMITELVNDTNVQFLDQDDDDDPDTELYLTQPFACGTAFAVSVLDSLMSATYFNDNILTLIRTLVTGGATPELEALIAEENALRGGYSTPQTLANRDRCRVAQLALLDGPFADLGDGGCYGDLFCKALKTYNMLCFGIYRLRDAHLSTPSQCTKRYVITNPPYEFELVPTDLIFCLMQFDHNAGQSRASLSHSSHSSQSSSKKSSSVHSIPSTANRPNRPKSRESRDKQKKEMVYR
Sequence of rat muscle maxi-KCa channel, internal pore (Q62976 whole entry, the tested form may be a part): as the sequence (Q62976 whole entry) above

Consider `CC[N+](CC)(CC)CC` [TEA, tetraethylammonium], for which, in assay [1] (data not shown), the “effect of internal TEA on BP association” value was “decreases the association rate of BP homologue in a competitive fashion”. Further, the “binding interaction of external TEA with internal DTX-I” value in assay [2] is listed as “no detectable binding interaction”. The “effect of BPTI or DTX-I on blocking affinity of internal blocker” value in the assay with maxi-KCa channels (Ba^2+ with BPTI, internal TEA with DTX-I, ref Lucchesi and Moczydlowski, 1991) is “not significantly affected”. Also, the “inhibition of ball peptide block by TEA” value in the assay with maxi-KCa channels (ref Toro et al., 1992) is given as “inhibits ball peptide block of the maxi-KCa channel in a strictly competitive fashion”.

MAAVAVLYVLGKKRQHRKKQ [BP]: the Kd in [1] (equilibrium dissociation constant B1 = b−1/b1 (BP from BBP), unoccupied channel, kinetic ratio) was 7.16 nM; in assay [1] (equilibrium dissociation constant B1 from PU vs [BP] (Eq. 15), 4.5–6.5 h data pooled from three to seven single channels) it was 8.85 nM; in assay [3] it was 57 nM. For the same compound, the kon in assay [1] (pH 7.4, read-out: bimolecular association rate constant b1 (BP to U)) turned out to be 8.17e+07 M⁻¹ s⁻¹; in [3] (pH 7.4, read-out: association rate constant b2 (BP to SDTX)), 1.85e+06 M⁻¹ s⁻¹. Also, the koff in [1] (pH 7.4, read-out: dissociation rate constant b−1 (BP from BBP)) turned out to be 0.585 s⁻¹; in assay [3] (read-out: dissociation rate constant b−2 (BP from BBP/DTX)), 0.105 s⁻¹.

Turning to “Shaker ball peptide: 20-residue NH2 terminus of the Shaker K^+ channel of Drosophila that mediates rapid inactivation (MAAVAVLYVLGKKRQHRKKQ)”, the “block of cyclic nucleotide–gated channels” value in assay [4] is “blocks other types of ion channels”. In addition, in the assay on maxi-KCa channels (ref Foster et al., 1992, Toro et al.), the “block of maxi-KCa channels” value is “known to block maxi-KCa channels by a pore-occlusion mechanism”.

Consider “bovine pancreatic trypsin inhibitor [BPTI]”, for which the “inhibition of chymotrypsin/trypsin family serine proteinases” value in [5] was “potent inhibitors”. Besides, the “relief of the DTX substate” value in assay [6] (8 μM BPTI, 460 nM DTX-I) was roughly 30%. Besides, the “slope of τBURST vs [BPTI]” value in assay [6] (BPTI titration at 460 nM DTX-I, measured) was 3.25 s/µM. The “KApp for relief of normalized DTX-substate probability, best fit to Eq. 10” value in [6] (BPTI titration, 460 nM DTX-I) was 17.8 µM and 17.8 ± 1.7 µM. Besides, the “decrease of BPTI affinity when DTX-I is bound (K2/K1)” value in assay [6] (DTX-occupied vs unoccupied channel) was 11.7 fold and 11.7 ± 2.1 fold and ~11 fold. The “increase in mean τS-DTX” value in [6] (over 0–8 μM BPTI at 460 nM DTX-I) is reported as 47%. The Kd was determined as 17500 nM in assay [6] (read-out: Kd of BPTI when DTX-I is bound, abstract, DTX-occupied channel) and 1490 nM in assay [7] (setting [9]). The “probability of the channel residing in the fully open conductance state” value in assay [7] (8 μM internal BPTI (1.0 at 0 μM), +30 mV) is roughly 0.15. Moreover, in assay [7] (BPTI alone, internal, 1-8 μM, +30 mV, symmetrical 50 mM KCl, 10 mM MOPS-KOH pH 7.4, 200 μM internal Ca2+, 20–23°C, mean of four τS means, single-exponential), the “mean lifetime of BPTI-induced substate (τS)” value is ~0.41 s and 0.411 ± 0.022 s. Also, the “apparent association rate constant 4k1” value in assay [7] (BPTI alone, internal, fit of τU to Eq. 2, +30 mV, 50 mM KCl, pH 7.4) is given as 1.63 ± 0.07 × 10^6 s^−1M^−1. In addition, the “dissociation rate constant k−1” value in [7] (BPTI alone, internal, from τS (Eq. 1), ±SEM, +30 mV, 50 mM KCl, pH 7.4) was found to be 2.43 ± 0.13 s⁻¹. The “equilibrium dissociation constant K1 (kinetic ratio k−1/4k1)” value in assay [7] (BPTI, unoccupied channel, +30 mV, 50 mM KCl, pH 7.4) was 1.49 ± 0.10 µM and 1.49 µM. In addition, the Hill coefficient n in assay [7] (fit of PU vs [BPTI]) is recorded as 1.0. Further, the substate current level in assay [7] (ligand alone, internal, +30 mV) is on record as ~27 % of unitary current. Also, in assay [7] (words), the “binding kinetics when studied alone” value is “one-site binding kinetics”.

On to charybdotoxin [ChTX], for which the “binding interaction of external ChTX with internal DTX-I” value in assay [8] (460 nM internal DTX-I) is recorded as “no detectable binding interaction”. Also, in assay [8] (460 nM internal DTX-I, +30 mV), the “koff of ChTX, presence of DTX-I” value came to 0.0350 ± 0.0003 s⁻¹ and the “kon of ChTX, presence of DTX-I” value is on record as 2.89 ± 0.51 × 10^7 s^−1M^−1. In assay [8] (external ChTX (10 nM), +30 mV), the “koff of ChTX, absence of DTX-I” value amounted to 0.0369 ± 0.0004 s⁻¹ and the “kon of ChTX, absence of DTX-I” value is 2.77 ± 0.42 × 10^7 s^−1M^−1. Besides, the Kd in assay [8] (read-out: Kd of ChTX (koff/kon), absence of DTX-I, external ChTX (10 nM), +30 mV) was found to be 1.33 ± 0.2 nM.

Regarding “dendrotoxin I (QPLRKLCILHRNPGRCYQKIPAFYYNQKKKQCEGFTWSGCGGNSNRFKTIEECRRTCIRK; ends and bridges not checked; cysteine pairing not given here; UniProt P00979 1-60, looked up) [DTX-I]”, the Kd was determined as 139 nM in assay [3] (read-out: equilibrium dissociation constant J3 (DTX-I from BBP/DTX), DTX-I binding to BP-blocked state, from τBP, Eq. 19, +30 mV, 50 mM KCl, pH 7.4); 178 nM in [6] (read-out: equilibrium dissociation constant J2, DTX-I binding to BPTI-occupied channel, from slope of τBURST vs [BPTI], Eq. 7, 460 nM DTX-I, +30 mV, 50 mM KCl, pH 7.4); 16.5 nM in assay [7] (setting [9]); 16.5 nM in assay [7] (read-out: equilibrium dissociation constant J1 = j−1/4j1 (DTX-I from SDTX), DTX-I, unoccupied channel, +30 mV, 50 mM KCl, pH 7.4).
